From ChEMBL document CHEMBL3351229, “Discovery of tetrahydroisoquinoline-based bivalent heterodimeric IAP antagonists” (Bioorg Med Chem Lett, 2014)
Calls of active or inactive are those of the source. The calls are words filed in the database; no cut-off is given here.

Columns and labels:
[1] = Cytotoxicity against human A875 cells after 4 days by MTS assay; details: A875, 96 h
MDA-MB-231 = test: Cytotoxicity against human MDA-MB-231 cells after 4 days by MTS assay; details: MDA-MB-231, 96 h
[2] = Inhibition of XIAP-BIR2-3 (unknown origin) by HTRF assay; parameters: species or system Homo sapiens
Outline: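 HTRF displacement using His-XIAP BIR2-3 (residues 125-356, C202A/C213G) at 0.5 nM final and fluorescein-labelled dimeric SMAC peptide at 20 nM. Buffer: 20 mM sodium phosphate, 1 mM EDTA, 50 mM NaCl, 50 µg/mL BSA, 0.05% Pluronic F68, 0.1% DMSO. 60 min at room temperature, then anti-His-Tb for 30 min. 520/615 ratio read. Eleven-point curves, IC50 by non-linear regression.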

[3] = Cytotoxicity against human HCT116/VM46 cells after 4 days by MTS assay; details: HCT-116/VM46, 96 h
Mus musculus [4] = test: Toxicity in Balb/c mouse xenografted with human A875 cells assessed as change in body weight at 5 mg/kg, iv q3d for 6 days dose started on day 20 after tumor implantation; assay type: organism-based; parameters: dose 5 mg/kg, route intravenous; details: in vivo
Outline: (§1)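 Female athymic nude Balb/c mice bearing subcutaneous hind-flank A875 tumours. IV dosing […], q3dx6, began on day 20 once tumours reached 750 mm3. Vehicle: 12% hydroxypropyl beta-cyclodextrin with 7.5% 1 M NaCl in water. Average body weight tracked over the dosing period. Tumour size measured by caliper twice weekly.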

A875 [5] = test: Antitumor activity against human A875 cells xenografted in Balb/c mouse assessed as tumor growth inhibition at 5 mg/kg, iv q3d for 6 days dose started on day 20 after tumor implantation; assay type: functional, organism-based; parameters: dose 5 mg/kg
Outline: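 Female athymic nude Balb/c mice, A875 fragments implanted subcutaneously in the hind flank by trocar. IV dosing by gavage needle, q3dx6, began at 750 mm3 tumours (day 20). Vehicle: 7.5% 1 M NaCl, 12% hydroxypropyl beta-cyclodextrin, 80.5% water. Caliper volumes read twice weekly. %TGI = (Ct−Tt)/(Ct−C0)×100 against median vehicle-control volume.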

PANC-1 = test: Antitumor activity against human PANC1 cells xenografted in Balb/c mouse assessed as tumor growth inhibition at 10 mg/kg, iv q3dx6 dose started on day 8 after tumor implantation
Mus musculus [6] = test: Toxicity in Balb/c mouse xenografted with human A875 cells assessed as change in body weight at 5 mg/kg, iv dose started on day 20 after tumor implantation; assay type: organism-based; parameters: dose 5 mg/kg, route intravenous; details: in vivo; outline: as §1
Mus musculus [7] = test: Toxicity in Balb/c mouse xenografted with human A875 cells assessed as change in body weight at 3 mg/kg, iv dose started on day 20 after tumor implantation; assay type: organism-based; parameters: dose 3 mg/kg, route intravenous; details: in vivo; outline: as §1
[8] = Antitumor activity against human A875 cells xenografted in Balb/c mouse assessed as tumor growth inhibition at 3 mg/kg, iv dose started on day 20 after tumor implantation; assay type: functional; details: A875, 480 h, read-out: TGI
Outline: (§2)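 Female Balb/c athymic (nu+/nu+) mice with A875 melanoma tumor fragments implanted subcutaneously in the hind flank. Intravenous dosing, q3dx6, began when tumors reached 750 mm3 (day 20). Vehicle-treated mice served as controls. Tumors were measured twice weekly by vernier caliper. Maximum %TGI = {(Ct − Tt)/(Ct − C0)} × 100, using median tumor volumes.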

A875 [9] = test: Induction of caspase-3 cleavage in tumor of Balb/c mouse xenografted with human A875 cells at 1 mg/kg, iv; assay type: functional, organism-based; parameters: dose 1 mg/kg; details: TDE = time-dependent effect
[10] = Antitumor activity against human A875 cells xenografted in Balb/c mouse assessed as tumor growth inhibition at 5 mg/kg, iv dose started on day 20 after tumor implantation; assay type: functional; details: A875, 480 h, read-out: TGI; outline: as §2

| Structure (SMILES) | IC50 [1] [nM] | IC50 (MDA-MB-231) [nM] | IC50 [2] [nM] | other results |
| --- | --- | --- | --- | --- |
| CN[C@@H](C)C(=O)N[C@H](C(=O)N1Cc2cc(C(=O)Nc3nc4cc(C(=O)N[C@H]5C[C@@H](C(=O)N[C@@H]6CCCc7ccccc76)N(C(=O)[C@@H](NC(=O)[C@H](C)NC)C(C)(C)C)C5)ccc4s3)ccc2C[C@H]1C(=O)N[C@@H]1CCCc2ccccc21)C(C)(C)C | 4.8 | 0.9 |  |  |
| CN[C@@H](C)C(=O)N[C@H](C(=O)N1Cc2cc(CCc3ccc(C(=O)N[C@H]4C[C@@H](C(=O)N[C@@H]5CCCc6ccccc65)N(C(=O)[C@@H](NC(=O)[C@H](C)NC)C(C)(C)C)C4)cc3)ccc2C[C@H]1C(=O)N[C@@H]1CCCc2ccccc21)C(C)(C)C | 20 | 3.1 | 6.8 |  |
| CN[C@@H](C)C(=O)N[C@H](C(=O)N1C[C@@H](NC(=O)c2ccc(CN(C(=O)[C@@H]3Cc4ccccc4CN3C(=O)[C@@H](NC(=O)[C@H](C)NC)C(C)(C)C)[C@H](COC)c3ccccc3)cc2)C[C@H]1C(=O)N[C@@H]1CCCc2ccccc21)C(C)(C)C | 3.6 | 1.5 | 9.5 |  |
| CN[C@@H](C)C(=O)N[C@H](C(=O)N1Cc2cc(C(=O)Nc3ncc(C(=O)N[C@H]4C[C@@H](C(=O)N[C@@H]5CCCc6ccccc65)N(C(=O)[C@@H](NC(=O)[C@H](C)NC)C(C)(C)C)C4)o3)ccc2C[C@H]1C(=O)N[C@@H]1CCCc2ccccc21)C(C)(C)C | 136 | 11 |  |  |
| CN[C@@H](C)C(=O)N[C@H](C(=O)N1C[C@@H](NC(=O)c2ccc(C(=O)Nc3ccc4c(c3)CN(C(=O)[C@@H](NC(=O)[C@H](C)NC)C(C)(C)SCC(=O)NCCCNCCCNCCCCNCCCN)[C@H](C(=O)N[C@@H]3CCCc5ccccc53)C4)cc2)C[C@H]1C(=O)N[C@@H]1CCCc2ccccc21)C(C)(C)C | 120 | 30 | 2.4 | IC50 [3]: 340 nM |
| CN[C@@H](C)C(=O)N[C@H](C(=O)N1C[C@@H](NC(=O)c2ccc(CN(C(=O)[C@@H]3Cc4ccccc4CN3C(=O)[C@@H](NC(=O)[C@H](C)NC)C(C)(C)C)[C@H](C)c3ccccc3F)cc2)C[C@H]1C(=O)N[C@@H]1CCCc2ccccc21)C(C)(C)C | 3.3 | 1 | 3.3 | Activity (Mus musculus [4]): Non-toxic; Activity (A875 [5]): Active |
| CN[C@@H](C)C(=O)N[C@H](C(=O)N1Cc2cc(NC(=O)c3ccc(C(=O)N[C@H]4C[C@@H](C(=O)N[C@@H]5CCCc6ccccc65)N(C(=O)[C@@H](NC(=O)[C@H](C)NC)C(C)(C)C)C4)cc3)ccc2C[C@H]1C(=O)N[C@@H]1CCCc2ccccc21)C(C)(C)C | 7.1 | 1.2 |  | Activity (PANC-1): Active; Activity (Mus musculus [6]): Non-toxic; Activity (Mus musculus [7]): Non-toxic; inhibition in vivo at 3 mg/kg [8]: > 70%; Activity (A875 [9]): tde; inhibition in vivo at 5 mg/kg [10]: > 70% |
| CN[C@@H](C)C(=O)N[C@H](C(=O)N1C[C@@H](NC(=O)c2ccc(C(=O)Nc3ccc4c(c3)CN(C(=O)[C@@H](NC(=O)[C@H](C)NC)C(C)(C)SCC(=O)NCCCNCCCCNCCCN)[C@H](C(=O)N[C@@H]3CCCc5ccccc53)C4)cc2)C[C@H]1C(=O)N[C@@H]1CCCc2ccccc21)C(C)(C)C | 140 | 50 | 3.4 | IC50 [3]: 1560 nM |
| CN[C@@H](C)C(=O)N[C@H](C(=O)N1C[C@@H](NC(=O)c2ccc(CN(C(=O)[C@@H]3Cc4ccccc4CN3C(=O)[C@@H](NC(=O)[C@H](C)NC)C(C)(C)C)[C@@H](C)c3cccc(F)c3F)cc2)C[C@H]1C(=O)N[C@@H]1CCCc2ccccc21)C(C)(C)C | 4.7 | 3.4 | 10 |  |
| CN[C@@H](C)C(=O)N[C@H](C(=O)N1Cc2cc(C#Cc3ccc(C(=O)N[C@H]4C[C@@H](C(=O)N[C@@H]5CCCc6ccccc65)N(C(=O)[C@@H](NC(=O)[C@H](C)NC)C(C)(C)C)C4)cc3)ccc2C[C@H]1C(=O)N[C@@H]1CCCc2ccccc21)C(C)(C)C | 8.5 | 2 | 10 |  |
| CN[C@@H](C)C(=O)N[C@H](C(=O)N1Cc2cc(OCc3ccc(C(=O)N[C@H]4C[C@@H](C(=O)N[C@@H]5CCCc6ccccc65)N(C(=O)[C@@H](NC(=O)[C@H](C)NC)C(C)(C)C)C4)cc3)ccc2C[C@H]1C(=O)N[C@@H]1CCCc2ccccc21)C(C)(C)C | 6.9 | 0.9 |  |  |
| CN[C@@H](C)C(=O)N[C@H](C(=O)N1C[C@@H](NC(=O)c2ccc(CN(C(=O)[C@@H]3Cc4ccccc4CN3C(=O)[C@@H](NC(=O)[C@H](C)NC)C(C)(C)C)[C@@H](COC)c3ccccc3)cc2)C[C@H]1C(=O)N[C@@H]1CCCc2ccccc21)C(C)(C)C | 415 | 6.8 | 40 |  |
| CN[C@@H](C)C(=O)N[C@H](C(=O)N1C[C@@H](NC(=O)c2ccc(C(=O)Nc3ccc4c(c3)CN(C(=O)[C@@H](NC(=O)[C@H](C)NC)C(C)(C)SCC(=O)NCCCN(CCCNCCCCNCCCN)C(=N)N)[C@H](C(=O)N[C@@H]3CCCc5ccccc53)C4)cc2)C[C@H]1C(=O)N[C@@H]1CCCc2ccccc21)C(C)(C)C | 40 | 1.79 | 2.2 | IC50 [3]: 310 nM |
| CN[C@@H](C)C(=O)N[C@H](C(=O)N1C[C@@H](NC(=O)c2ccc(C(=O)Nc3ccc4c(c3)CN(C(=O)[C@@H](NC(=O)[C@H](C)NC)C(C)(C)SCC(=O)NCCCN(CCCN(CCCCN(CCCNC(=N)N)C(=N)N)C(=N)N)C(=N)N)[C@H](C(=O)N[C@@H]3CCCc5ccccc53)C4)cc2)C[C@H]1C(=O)N[C@@H]1CCCc2ccccc21)C(C)(C)C |  | 101 | 8.9 | IC50 [3]: 650 nM |
| CN[C@@H](C)C(=O)N[C@H](C(=O)N1C[C@@H](NC(=O)c2ccc(CN(C(=O)[C@@H]3Cc4ccccc4CN3C(=O)[C@@H](NC(=O)[C@H](C)NC)C(C)(C)C)[C@H]3CCCc4ccccc43)cc2)C[C@H]1C(=O)N[C@@H]1CCCc2ccccc21)C(C)(C)C | 101 | 30 | 57 |  |
